In ChEMBL document CHEMBL1142275, “Searching for new NO-donor aspirin-like molecules: a new class of nitrooxy-acyl derivatives of salicylic acid” (J Med Chem, 2008):
Calls of active or inactive are those of the source. The rule behind the calls is not given here.

Legend:
[1] = system: Aorta; experiment: Vasodilation activity in Wistar rat aorta assessed as relaxation of phenylephrine-induced smooth muscle contraction
[2] = Dissociation constant, pKa of the compound; assay type: physicochemical
[3] = system: Plasma; experiment: Inhibition of collagen-induced platelet aggregation in human plasma at 300 uM relative to control
[4] = Lipophilicity, log P of the compound; assay type: physicochemical; conditions: octanol/water
[5] = Stability in human serum assessed as half life; assay type: ADME, cell-free
In short: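 Compound from 10 mM acetonitrile stock added to human serum at 37 °C (final 250 μM), incubated at 37 ± 0.5 °C. Aliquots deproteinised with acetonitrile containing 0.1% TFA, sonicated, vortexed, centrifuged 10 min at 2150 g, filtered, then RP-HPLC for parent compound and salicylic acid. First-order hydrolysis; t1/2 in h ± SD.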

[6] = Chemical stability in aqueous buffer at pH 7.4 after 3 hrs; assay type: physicochemical; conditions: read-out: Stability
In short: (§1)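 10 mM acetonitrile stock added to 0.1 M HCl (pH 1) or 50 mM phosphate buffer pH 7.4 preheated to 37 °C; final compound 250 μM. Held at 37 ± 0.5 °C, aliquots taken at intervals and analysed by RP-HPLC. Value is % compound remaining unchanged at 3 h.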

[7] = Chemical stability in aqueous buffer at pH 1 after 3 hrs; assay type: physicochemical; conditions: read-out: Stability
In short: as §1

[8] = system: Plasma; experiment: Inhibition of collagen-induced platelet aggregation in human plasma in presence of 1H-[1,2,4]oxadiazolo[4,3-a]quinoxalin-1-one
[9] = system: Plasma; experiment: Inhibition of collagen-induced platelet aggregation in human plasma in presence of 1H-[1,2,4]oxadiazolo[4,3-a]quinoxalin-1-one; assay type: functional, cell-free
In short: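 Human PRP prepared by centrifuging citrated blood at 200 g for 20 min. Compounds (vehicle 0.5% DMSO) preincubated 10 min before collagen at 0.8-1.5 μg/mL (submaximal). Light-transmission aggregometry, stirring 1000 rpm, 37 °C, 10 min. sGC inhibitor ODQ at 50 μM. Inhibition relative to control; IC50 by non-linear regression, otherwise % inhibition at 300 μM; ≥5 experiments.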

[10] = system: Rattus norvegicus; experiment: Antiinflammatory activity against carrageenan-induced paw edema in Wistar rat at 120 mg/kg, intragastrically after 3 hrs; assay type: functional; conditions: route intragastric
In short: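 Conscious rats, edema raised by intraplantar 0.1 ml of 1% carrageenan (in 1% CMC) into right hindpaw. […] Paw volume by water plethysmometer before and 3 h after carrageenan. Inhibition expressed relative to vehicle edema taken as 100. Groups of 6-8 animals; mean ± SEM.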

[11] = system: Rattus norvegicus; experiment: Toxicity in Wistar rat assessed as lesion index at 120 mg/kg, intragastrically after 3 hrs; assay type: organism-based; set-up: dose 120 mg/kg, route intragastric; conditions: in vivo, po
In short: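 Male Wistar rats, 180-200 g, fasted 24 h with water available. […] Killed after 3 h; stomachs opened along the lesser curvature and glandular mucosa examined under stereomicroscope. Each haemorrhagic lesion rated by greatest length (<1 mm = 1; 1-2 mm = 2; >2 mm = length), then summed as lesion index; mean ± SEM.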

| Structure (SMILES) | EC50 [1] [µM] | pKa [2] | inhibition at 300 µM [3] [%] | logP [4] | half-life [5] [h] | remaining at 3 h [6] [%] | remaining at 3 h [7] [%] | IC50 [8] [µM] | Activity [9] | Activity [10] [%] | Activity [11] [%] |
| --- | --- | --- | --- | --- | --- | --- | --- | --- | --- | --- | --- |
| O=C(CCCC(CO[N+](=O)[O-])O[N+](=O)[O-])Oc1ccccc1C(=O)O (stereo not given) | 5.8 | 3.69 | 6.7 | 1.6 | 4.87 | > 95 | > 85 | – | – | – | – |
| O=C(CCCCCO[N+](=O)[O-])Oc1ccccc1C(=O)O | 14 | 3.69 | 27 | 1.6 | 2.03 | > 95 | > 97 | – | – | – | – |
| O=C(CCCO[N+](=O)[O-])Oc1ccccc1C(=O)O | 23 | 3.69 | – | 1.6 | 0.47 | > 95 | > 97 | 24 | – | – | – |
| O=C(CCCCCCO[N+](=O)[O-])Oc1ccccc1C(=O)O | 8.1 | 3.69 | – | 1.6 | 1.19 | > 95 | > 97 | – | inactive | – | – |
| O=C(CCCCC(CO[N+](=O)[O-])O[N+](=O)[O-])Oc1ccccc1C(=O)O (stereo not given) | 3.1 | 3.69 | – | 1.6 | 6.25 | > 95 | > 85 | – | inactive | – | – |
| CC(C)(CO[N+](=O)[O-])C(=O)Oc1ccccc1C(=O)O | 6.2 | 3.69 | 26 | 1.6 | 9.03 | > 95 | > 97 | – | – | – | – |
| CC(C)(CCC(CO[N+](=O)[O-])O[N+](=O)[O-])C(=O)Oc1ccccc1C(=O)O (stereo not given) | 5.3 | 3.69 | – | 1.6 | 15.2 | > 95 | > 97 | – | inactive | – | – |
| O=C(CC(CO[N+](=O)[O-])O[N+](=O)[O-])Oc1ccccc1C(=O)O (stereo not given) | 9.2 | 3.69 | – | 1.6 | 0.28 | 20 | > 85 | 119 | – | – | – |
| O=C(CCC(CO[N+](=O)[O-])O[N+](=O)[O-])Oc1ccccc1C(=O)O (stereo not given) | 8.2 | 3.69 | 15 | 1.6 | 4.09 | > 95 | > 85 | – | – | – | – |
| O=C(CCO[N+](=O)[O-])Oc1ccccc1C(=O)O | 37 | 3.69 | – | 1.6 | 0.26 | 55 | > 90 | 186 | – | – | – |
| O=C(O)c1ccccc1O [SALICYLIC ACID] | – | – | – | – | – | > 90 | 85 | – | – | – | – |
| O=C(CCCCO[N+](=O)[O-])Oc1ccccc1C(=O)O | 21 | 3.69 | – | 1.6 | 0.76 | > 95 | > 97 | 91 | – | – | – |
| CC(=O)Oc1ccccc1C(=O)O [ASPIRIN] | – | – | – | 1.14 | 1.06 | > 90 | > 90 | – | – | 47 | 53.5 |
